Experimental data reported in ChEMBL document CHEMBL4732200, “Synthesis and antiviral activity of a series of novel quinoline derivatives as anti-RSV or anti-IAV agents” (Eur J Med Chem, 2021).

Tested on: not listed separately
Assay: Cytotoxicity against human HEp-2 cells assessed as reduction in cell viability after 48 hrs by MTS assay
Format: cell-based
Conditions: not given

Q: With CCOc1ccccc1NC(=O)COc1cccc2ccc(N3CCCC3)nc12 as the molecule, how does the CC50 at 48 h read?
A: The CC50 at 48 h was 1040 µM.

Q: With O=C(COc1cccc2ccc(N3CCCC3)nc12)NCc1cccc(Cl)c1 as the molecule, how does the CC50 at 48 h read?
A: The CC50 at 48 h was 73 µM.

Q: Which CC50 at 48 h does the source give for c1cc(OCCCN2CCOCC2)c2nc(N3CCCC3)ccc2c1 here?
A: Its CC50 at 48 h is 552 µM.

Q: With CN1CCN(c2ccc3cccc(OCC(=O)NCc4ccccc4)c3n2)CC1 as the molecule, how does the CC50 at 48 h read?
A: Its CC50 at 48 h is 264 µM.

Q: Which CC50 at 48 h does the source give for O=C(COc1cccc2ccc(N3CCCC3)nc12)NCc1ccc(C(F)(F)F)cc1 here?
A: Its CC50 at 48 h is 327 µM.

Q: With O=C(COc1cccc2ccc(N3CCCC3)nc12)NCc1ccc(F)cc1 as the molecule, how does the CC50 at 48 h read?
A: The CC50 at 48 h was 2130 µM.

Q: With CN(C)c1ccc2cccc(OCC(=O)NCc3ccccc3)c2n1 as the molecule, how does the CC50 at 48 h read?
A: Its CC50 at 48 h is 168 µM.

Q: For CNc1ccc2cccc(OCC(=O)NCc3ccccc3)c2n1, which CC50 at 48 h is on record?
A: Its CC50 at 48 h is 94.8 µM.

Q: With c1cc(OCCCCN2CCOCC2)c2nc(N3CCCC3)ccc2c1 as the molecule, how does the CC50 at 48 h read?
A: The CC50 at 48 h was 691 µM.

Q: For CCOc1ccccc1CNC(=O)COc1cccc2ccc(N3CCCC3)nc12, which CC50 at 48 h is on record?
A: The CC50 at 48 h was 113 µM.

Q: Which CC50 at 48 h does the source give for O=C(COc1cccc2ccc(N3CCOCC3)nc12)NCc1ccccc1 here?
A: The CC50 at 48 h was 46.2 µM.

Q: Which CC50 at 48 h does the source give for COc1ccc(CNC(=O)COc2cccc3ccc(N4CCCC4)nc23)cc1 here?
A: The CC50 at 48 h was 2490 µM.

Q: With O=C(COc1cccc2ccc(N3CCCC3)nc12)NCC1CC1 as the molecule, how does the CC50 at 48 h read?
A: Its CC50 at 48 h is 580 µM.

Q: With O=C(COc1cccc2ccc(N3CCCC3)nc12)NCc1ccc(Cl)cc1 as the molecule, how does the CC50 at 48 h read?
A: Its CC50 at 48 h is 245 µM.

Tested on: not listed separately
Assay: Selectivity index, ratio of CC50 for cytotoxicity against human HEK-293T cells to IC50 for antiviral activity against Influenza A virus A/WSN/33(H1N1) […] cells
Format: toxicity, cell-based
Conditions: read-out: Ratio CC50/IC50

Q: With O=C(COc1cccc2ccc(N3CCCC3)nc12)NC12CC3CC(CC(C3)C1)C2 as the molecule, how does the selectivity ratio read?
A: The selectivity ratio was greater than 8.73.

Q: Which selectivity ratio does the source give for c1cc(OCCCN2CCOCC2)c2nc(N3CCCC3)ccc2c1 here?
A: Its selectivity ratio is greater than 1.97.

Q: Which selectivity ratio does the source give for CN1CCN(c2ccc3cccc(OCC(=O)NCc4ccccc4)c3n2)CC1 here?
A: Its selectivity ratio is greater than 10.1.

Q: With O=C(COc1cccc2ccc(N3CCCC3)nc12)NCc1ccc(C(F)(F)F)cc1 as the molecule, how does the selectivity ratio read?
A: Its selectivity ratio is greater than 2.77.

Q: With CN(C)c1ccc2cccc(OCC(=O)NCc3ccccc3)c2n1 as the molecule, how does the selectivity ratio read?
A: The selectivity ratio was greater than 7.02.

Q: For CCOc1ccccc1CNC(=O)COc1cccc2ccc(N3CCCC3)nc12, which selectivity ratio is on record?
A: The selectivity ratio was greater than 13.4.

Q: Which selectivity ratio does the source give for O=C(COc1cccc2ccc(N3CCCC3)nc12)NCc1ccc(Br)cc1 here?
A: The selectivity ratio was greater than 2.36.

Tested on: Influenza A virus
Assay: Antiviral activity against Influenza A virus A/WSN/33(H1N1) infected in human HEK-293T cells assessed as inhibition of viral replication after 48 hrs by CCK-8 assay
Format: functional, organism-based
Conditions: A/WSN/1933(H1N1)

Q: For O=C(COc1cccc2ccc(N3CCCC3)nc12)NC12CC3CC(CC(C3)C1)C2, which IC50 is on record?
A: The IC50 was 11.5 µM.

Q: For c1cc(OCCCN2CCOCC2)c2nc(N3CCCC3)ccc2c1, which IC50 is on record?
A: Its IC50 is 50.7 µM.

Q: For CN1CCN(c2ccc3cccc(OCC(=O)NCc4ccccc4)c3n2)CC1, which IC50 is on record?
A: The IC50 was 9.87 µM.

Q: For O=C(COc1cccc2ccc(N3CCCC3)nc12)NCc1ccc(C(F)(F)F)cc1, which IC50 is on record?
A: Its IC50 is 36.1 µM.

Q: For CN(C)c1ccc2cccc(OCC(=O)NCc3ccccc3)c2n1, which IC50 is on record?
A: Its IC50 is 14.2 µM.

Q: For CCOc1ccccc1CNC(=O)COc1cccc2ccc(N3CCCC3)nc12, which IC50 is on record?
A: The IC50 was 7.46 µM.

Q: With O=C(COc1cccc2ccc(N3CCCC3)nc12)NCc1ccc(Br)cc1 as the molecule, how does the IC50 read?
A: Its IC50 is 42.3 µM.

Tested on: HEK-293T
Assay: Cytotoxicity against human HEK-293T cells assessed as reduction in cell viability after 48 hrs by CCK-8 assay
Format: cell-based
Conditions: not given
Procedure, shortened: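 Cytotoxicity in 293T cells in 96-well plates incubated with compounds at six concentrations (top 200) for 48 h. CCK-8 solution added and OD read at 450 nm. DMSO-only cells served as control.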

Q: Which IC50 does the source give for O=C(COc1cccc2ccc(N3CCCC3)nc12)NC12CC3CC(CC(C3)C1)C2 here?
A: Its IC50 is greater than 100 µM.

Q: For c1cc(OCCCN2CCOCC2)c2nc(N3CCCC3)ccc2c1, which IC50 is on record?
A: The IC50 was greater than 100 µM.

Q: Which IC50 does the source give for CN1CCN(c2ccc3cccc(OCC(=O)NCc4ccccc4)c3n2)CC1 here?
A: Its IC50 is greater than 100 µM.

Q: For O=C(COc1cccc2ccc(N3CCCC3)nc12)NCc1ccc(C(F)(F)F)cc1, which IC50 is on record?
A: The IC50 was greater than 100 µM.

Q: For CN(C)c1ccc2cccc(OCC(=O)NCc3ccccc3)c2n1, which IC50 is on record?
A: The IC50 was greater than 100 µM.

Q: For CCOc1ccccc1CNC(=O)COc1cccc2ccc(N3CCCC3)nc12, which IC50 is on record?
A: Its IC50 is greater than 100 µM.

Q: Which IC50 does the source give for O=C(COc1cccc2ccc(N3CCCC3)nc12)NCc1ccc(Br)cc1 here?
A: Its IC50 is greater than 100 µM.

Tested on: not listed separately
Assay: Selectivity index, ratio of CC50 for cytotoxicity against human HEp-2 cells to IC50 for antiviral activity against RSV Long expressing mGFP infected in HEp-2 cells
Format: toxicity, cell-based
Conditions: read-out: Ratio CC50/IC50

Q: Which selectivity ratio does the source give for CCOc1ccccc1NC(=O)COc1cccc2ccc(N3CCCC3)nc12 here?
A: Its selectivity ratio is 31.5.

Q: Which selectivity ratio does the source give for O=C(COc1cccc2ccc(N3CCCC3)nc12)NCc1cccc(Cl)c1 here?
A: The selectivity ratio was 2.41.

Q: Which selectivity ratio does the source give for c1cc(OCCCN2CCOCC2)c2nc(N3CCCC3)ccc2c1 here?
A: The selectivity ratio was 39.2.

Q: For CN1CCN(c2ccc3cccc(OCC(=O)NCc4ccccc4)c3n2)CC1, which selectivity ratio is on record?
A: Its selectivity ratio is 13.7.

Q: With O=C(COc1cccc2ccc(N3CCCC3)nc12)NCc1ccc(C(F)(F)F)cc1 as the molecule, how does the selectivity ratio read?
A: The selectivity ratio was 11.8.

Q: Which selectivity ratio does the source give for O=C(COc1cccc2ccc(N3CCCC3)nc12)NCc1ccc(F)cc1 here?
A: The selectivity ratio was 483.

Q: Which selectivity ratio does the source give for CN(C)c1ccc2cccc(OCC(=O)NCc3ccccc3)c2n1 here?
A: Its selectivity ratio is 54.1.

Q: Which selectivity ratio does the source give for CNc1ccc2cccc(OCC(=O)NCc3ccccc3)c2n1 here?
A: Its selectivity ratio is 9.2.

Q: With c1cc(OCCCCN2CCOCC2)c2nc(N3CCCC3)ccc2c1 as the molecule, how does the selectivity ratio read?
A: The selectivity ratio was 59.6.

Q: With CCOc1ccccc1CNC(=O)COc1cccc2ccc(N3CCCC3)nc12 as the molecule, how does the selectivity ratio read?
A: Its selectivity ratio is 2.48.

Q: Which selectivity ratio does the source give for O=C(COc1cccc2ccc(N3CCOCC3)nc12)NCc1ccccc1 here?
A: The selectivity ratio was 1.28.

Q: With COc1ccc(CNC(=O)COc2cccc3ccc(N4CCCC4)nc23)cc1 as the molecule, how does the selectivity ratio read?
A: The selectivity ratio was 673.

Q: Which selectivity ratio does the source give for O=C(COc1cccc2ccc(N3CCCC3)nc12)NCC1CC1 here?
A: The selectivity ratio was 20.

Q: For O=C(COc1cccc2ccc(N3CCCC3)nc12)NCc1ccc(Cl)cc1, which selectivity ratio is on record?
A: The selectivity ratio was 6.26.

Tested on: Respiratory syncytial virus
Assay: Potency index, ratio of ribavirin IC50 to test compound IC50 for antiviral activity against RSV Long expressing mGFP infected in HEp-2 cells
Format: functional
Conditions: not given

Q: For O=C(COc1cccc2ccc(N3CCCC3)nc12)NCc1ccc(F)cc1, which “Ratio IC50” value is on record?
A: Its value is 2.5.

Q: Which “Ratio IC50” value does the source give for CN(C)c1ccc2cccc(OCC(=O)NCc3ccccc3)c2n1 here?
A: Its value is 2.5.

Q: Which “Ratio IC50” value does the source give for COc1ccc(CNC(=O)COc2cccc3ccc(N4CCCC4)nc23)cc1 here?
A: The value was 2.5.

Tested on: Respiratory syncytial virus
Assay: Antiviral activity against RSV Long expressing mGFP infected in HEp-2 cells assessed as reduction in viral replication after 48 hrs by MTS assay
Format: functional, organism-based
Conditions: human respiratory syncytial virus, HEp-2, 48 h
Procedure, shortened: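 HEp-2 cells plated in 96-well plates; after 24 h, virus alone or virus plus compound added; 48 h incubation. MTS (2 mg/ml) added for 3 h at 37 °C, 5% CO2; absorbance read at 490 nm. Controls were mock-treated cells (uninfected, or infected without compound), with cell activity set as 100%.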

Q: For CCOc1ccccc1NC(=O)COc1cccc2ccc(N3CCCC3)nc12, which IC50 is on record?
A: The IC50 was 33.2 µM.

Q: With O=C(COc1cccc2ccc(N3CCCC3)nc12)NCc1cccc(Cl)c1 as the molecule, how does the IC50 read?
A: Its IC50 is 30.2 µM.

Q: With c1cc(OCCCN2CCOCC2)c2nc(N3CCCC3)ccc2c1 as the molecule, how does the IC50 read?
A: The IC50 was 14.1 µM.

Q: For CN1CCN(c2ccc3cccc(OCC(=O)NCc4ccccc4)c3n2)CC1, which IC50 is on record?
A: The IC50 was 19.3 µM.

Q: For O=C(COc1cccc2ccc(N3CCCC3)nc12)NCc1ccc(C(F)(F)F)cc1, which IC50 is on record?
A: Its IC50 is 27.8 µM.

Q: Which IC50 does the source give for O=C(COc1cccc2ccc(N3CCCC3)nc12)NCc1ccc(F)cc1 here?
A: The IC50 was 4.41 µM.

Q: With CN(C)c1ccc2cccc(OCC(=O)NCc3ccccc3)c2n1 as the molecule, how does the IC50 read?
A: The IC50 was 3.1 µM.

Q: For CNc1ccc2cccc(OCC(=O)NCc3ccccc3)c2n1, which IC50 is on record?
A: The IC50 was 10.3 µM.

Q: For c1cc(OCCCCN2CCOCC2)c2nc(N3CCCC3)ccc2c1, which IC50 is on record?
A: The IC50 was 11.6 µM.

Q: For CCOc1ccccc1CNC(=O)COc1cccc2ccc(N3CCCC3)nc12, which IC50 is on record?
A: The IC50 was 45.7 µM.

Q: With O=C(COc1cccc2ccc(N3CCOCC3)nc12)NCc1ccccc1 as the molecule, how does the IC50 read?
A: The IC50 was 36.1 µM.

Q: For COc1ccc(CNC(=O)COc2cccc3ccc(N4CCCC4)nc23)cc1, which IC50 is on record?
A: Its IC50 is 3.7 µM.

Q: Which IC50 does the source give for O=C(COc1cccc2ccc(N3CCCC3)nc12)NCC1CC1 here?
A: Its IC50 is 29 µM.

Q: For O=C(COc1cccc2ccc(N3CCCC3)nc12)NCc1ccc(Cl)cc1, which IC50 is on record?
A: The IC50 was 39.2 µM.
